Source: ChEMBL document CHEMBL2010757, “Cholinestrase inhibitory effects of geranylated flavonoids from Paulownia tomentosa fruits” (Bioorg Med Chem, 2012)

Assays:
Acetylcholinesterase [1] = target: T1, Acetylcholinesterase (Homo sapiens, UniProt P22303); experiment: Binding affinity to human erythrocyte AChE
Summary of the method: (§1)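 hAChE at 5 U/mL in 100 mM sodium phosphate pH 8.0 titrated with successive inhibitor additions. Excitation 276 nm, emission 300–400 nm, slits 2.0 nm, at 18 and 37 °C; triplicate means. Affinity constant KA and n from log[(F0−F)/F] = logKA + n log[Q] for static quenching.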

Butyrylcholinesterase [2] = target: T2, Butyrylcholinesterase (Equus caballus, UniProt Q9N1N9); experiment: Inhibition of equine BChE assessed as butyrylthiocholine iodide hydrolysis after 10 mins preincubation by spectrophotometry
Summary of the method: (§2)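 Equine serum BChE (0.05 U/mL) mixed with sample in 100 mM sodium phosphate pH 8.0, held 10 min at room temperature; started with DTNB (3.3 mM) and butyrylthiocholine iodide (1 mM). 5-Thio-2-nitrobenzoate read at 412 nm, triplicate. IC50 as concentration giving 50% inhibition; kinetics by Lineweaver–Burk plots at rising substrate and inhibitor levels, Ki from Dixon plot.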

Acetylcholinesterase [3] = target: T1, Acetylcholinesterase; experiment: Binding affinity to human erythrocyte AChE assessed as fluorescence quenching by microplate reader; summary of the method: as §1
Acetylcholinesterase [4] = target: T1, Acetylcholinesterase; experiment: Reversible inhibition of human erythrocyte AChE using assessed as acetylthiocholine iodide hydrolysis by spectrophotometry; conditions: TDE = time-dependent effect
Summary of the method: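 hAChE (0.25 U/mL) with 1 mM acetylthiocholine in 100 mM sodium phosphate pH 8.0 at 37 °C, read continuously by spectrophotometer for 300 s. Reversibility from initial velocity versus enzyme amount at several inhibitor levels. Enzyme preincubated with inhibitor 0–60 min in 10 min steps; residual velocity (v/v0) followed; progress curves at one inhibitor level fitted by nonlinear regression.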

Butyrylcholinesterase [5] = target: T2, Butyrylcholinesterase; experiment: Mixed type inhibition of equine BChE using butyrylthiocholine iodide as substrate by Lineweaver-Burk double-reciprocal-plot and dixon plot analysis; summary of the method: as §2
Acetylcholinesterase [6] = target: T1, Acetylcholinesterase; experiment: Mixed type inhibition of human erythrocyte AChE using acetylthiocholine iodide as substrate by Lineweaver-Burk double-reciprocal-plot and dixon plot analysis
Summary of the method: (§3)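 Human erythrocyte AChE (0.25 U/mL) with sample in 100 mM sodium phosphate pH 8.0, 10 min room temperature preincubation; started with DTNB (3.3 mM) and acetylthiocholine iodide (1 mM). Thiolate formation read at 412 nm, triplicate. IC50 as concentration for 50% inhibition; mode by Lineweaver–Burk plots over rising substrate and inhibitor, Ki by Dixon plot.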

Acetylcholinesterase [7] = target: T1, Acetylcholinesterase; experiment: Inhibition of human erythrocyte AChE assessed as acetylthiocholine iodide hydrolysis after 10 mins preincubation by spectrophotometry; summary of the method: as §3
Acetylcholinesterase [8] = target: T1, Acetylcholinesterase; experiment: Ratio of eriodictyol IC50 to compound IC50 for human erythrocyte AChE

T1 sequence (P22303 whole entry): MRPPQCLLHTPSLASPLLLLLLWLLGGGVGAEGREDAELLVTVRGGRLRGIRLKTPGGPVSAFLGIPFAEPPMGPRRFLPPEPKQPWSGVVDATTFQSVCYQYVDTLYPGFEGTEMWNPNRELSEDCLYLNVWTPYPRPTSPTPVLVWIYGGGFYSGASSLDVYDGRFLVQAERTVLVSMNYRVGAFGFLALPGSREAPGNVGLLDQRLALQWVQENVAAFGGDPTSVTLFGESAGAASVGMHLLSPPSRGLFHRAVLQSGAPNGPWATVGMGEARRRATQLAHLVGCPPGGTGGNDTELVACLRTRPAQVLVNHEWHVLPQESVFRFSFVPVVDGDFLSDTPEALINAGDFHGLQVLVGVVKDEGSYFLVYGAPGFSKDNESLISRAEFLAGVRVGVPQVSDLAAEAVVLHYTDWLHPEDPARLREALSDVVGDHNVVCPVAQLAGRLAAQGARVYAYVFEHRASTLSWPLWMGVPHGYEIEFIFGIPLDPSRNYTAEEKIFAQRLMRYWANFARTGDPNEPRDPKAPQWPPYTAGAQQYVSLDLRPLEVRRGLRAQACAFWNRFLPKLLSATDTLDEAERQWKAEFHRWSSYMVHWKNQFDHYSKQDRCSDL
T2 sequence (Q9N1N9 whole entry): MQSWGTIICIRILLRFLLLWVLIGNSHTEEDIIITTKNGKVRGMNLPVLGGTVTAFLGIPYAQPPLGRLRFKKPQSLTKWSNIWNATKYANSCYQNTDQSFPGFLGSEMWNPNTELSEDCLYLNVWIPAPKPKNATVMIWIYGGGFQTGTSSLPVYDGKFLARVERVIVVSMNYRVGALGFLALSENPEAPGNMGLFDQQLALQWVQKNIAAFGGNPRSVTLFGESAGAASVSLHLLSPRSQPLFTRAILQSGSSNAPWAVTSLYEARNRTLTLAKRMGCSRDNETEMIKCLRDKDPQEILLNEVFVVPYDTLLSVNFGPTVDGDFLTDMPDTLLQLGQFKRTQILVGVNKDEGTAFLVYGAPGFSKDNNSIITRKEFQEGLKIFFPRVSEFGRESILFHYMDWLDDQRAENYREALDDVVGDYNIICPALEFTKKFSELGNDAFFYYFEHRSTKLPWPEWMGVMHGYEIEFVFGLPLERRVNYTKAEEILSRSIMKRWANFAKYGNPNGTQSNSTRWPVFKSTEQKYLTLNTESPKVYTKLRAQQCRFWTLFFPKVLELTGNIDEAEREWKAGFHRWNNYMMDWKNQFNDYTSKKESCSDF

`COc1ccc([C@@H]2CC(=O)c3c(cc(O)c(C/C=C(\C)CCC=C(C)C)c3O)O2)cc1O` was tested, and the Ka (Acetylcholinesterase [1]) was 0.924 ×10³ L/M, the IC50 (Butyrylcholinesterase [2]) was 25.6 µM and the KSV (Acetylcholinesterase [3]) was 0.0103 ×10⁵ L/M. The inhibition (Acetylcholinesterase [4]) was “tde”, the Ki (Butyrylcholinesterase [5]) was 23.5 µM and the Ki (Acetylcholinesterase [6]) was 94.5 µM. The IC50 (Acetylcholinesterase [7]) was 92.4 µM and the inhibition (Acetylcholinesterase [7]) was “Dose-dependent effect”.

Work on `COc1c(O)cc(C2Oc3cc(O)c(C/C=C(\C)CCC=C(C)C)c(O)c3C(=O)[C@@H]2O)cc1O` (some centres not stated) yielded a Ka (Acetylcholinesterase [1]) of 4.54 ×10³ L/M, an IC50 (Butyrylcholinesterase [2]) of 3.8 µM and a KSV (Acetylcholinesterase [3]) of 0.0369 ×10⁵ L/M. The inhibition (Acetylcholinesterase [4]) was “tde”, the Ki (Butyrylcholinesterase [5]) was 4.5 µM and the Ki (Acetylcholinesterase [6]) was 16.9 µM. The IC50 (Acetylcholinesterase [7]) was 15.6 µM and the inhibition (Acetylcholinesterase [7]) was “Dose-dependent effect”.

Compound `CNC(=O)Oc1ccc2c(c1)[C@]1(C)CCN(C)[C@@H]1N2C` [PHYSOSTIGMINE] has an IC50 (Butyrylcholinesterase [2]) of 3.7 µM.

`COc1c(O)cc(C2CC(=O)c3c(cc(O)c(C/C=C(\C)CCC=C(C)C)c3O)O2)cc1O` (configuration not stated) was tested, and the IC50 (Butyrylcholinesterase [2]) was 6.4 µM, the inhibition (Acetylcholinesterase [4]) was “tde” and the Ki (Butyrylcholinesterase [5]) was 7.6 µM. For the same compound, the Ki (Acetylcholinesterase [6]) was 30.1 µM, the IC50 (Acetylcholinesterase [7]) was 22.9 µM and the inhibition (Acetylcholinesterase [7]) was “Dose-dependent effect”.

`COc1cc([C@H]2Oc3cc(O)c(C/C=C(\C)CCC=C(C)C)c(O)c3C(=O)[C@@H]2O)ccc1O` was tested, and the IC50 (Butyrylcholinesterase [2]) was 11.2 µM, the inhibition (Acetylcholinesterase [4]) was “tde” and the Ki (Butyrylcholinesterase [5]) was 18.2 µM. The Ki (Acetylcholinesterase [6]) was 68.2 µM, the IC50 (Acetylcholinesterase [7]) was 48.5 µM and the inhibition (Acetylcholinesterase [7]) was “Dose-dependent effect”.

Work on `CC(C)=CCC/C(C)=C/Cc1c(O)cc2c(c1O)C(=O)C[C@@H](c1ccc(O)c(O)c1)O2` [NYMPHAEOL A] yielded a Ka (Acetylcholinesterase [1]) of 5.49 ×10³ L/M, an IC50 (Butyrylcholinesterase [2]) of 1.4 µM and a KSV (Acetylcholinesterase [3]) of 0.0577 ×10⁵ L/M. For the same compound, the Ratio IC50 (Acetylcholinesterase [8]) was 200, the inhibition (Acetylcholinesterase [4]) was “tde” and the Ki (Butyrylcholinesterase [5]) was 1.2 µM. For the same compound, the Ki (Acetylcholinesterase [6]) was 8.4 µM, the IC50 (Acetylcholinesterase [7]) was 7.2 µM and the inhibition (Acetylcholinesterase [7]) was “Dose-dependent effect”.

`COc1ccc([C@@H]2CC(=O)c3c(O)cc(O)cc3O2)cc1O` [HESPERETIN] gave an IC50 (Butyrylcholinesterase [2]) of 1770 µM and an IC50 (Acetylcholinesterase [7]) of 2480 µM.

Work on `COc1ccc([C@H]2Oc3cc(O)c(C/C=C(\C)CCC=C(C)C)c(O)c3C(=O)[C@@H]2O)cc1O` yielded a Ka (Acetylcholinesterase [1]) of 2.7 ×10³ L/M, an IC50 (Butyrylcholinesterase [2]) of 12.7 µM and a KSV (Acetylcholinesterase [3]) of 0.0285 ×10⁵ L/M. The inhibition (Acetylcholinesterase [4]) was “tde”, the Ki (Butyrylcholinesterase [5]) was 18.7 µM and the Ki (Acetylcholinesterase [6]) was 34.3 µM. The IC50 (Acetylcholinesterase [7]) was 31.9 µM and the inhibition (Acetylcholinesterase [7]) was “Dose-dependent effect”.

In the case of `COc1cc([C@@H]2CC(=O)c3c(cc(O)c(C/C=C(\C)CCC=C(C)C)c3O)O2)ccc1O`, the IC50 (Butyrylcholinesterase [2]) is reported as 24.5 µM, the inhibition (Acetylcholinesterase [4]) is reported as “tde” and the Ki (Butyrylcholinesterase [5]) is reported as 23.6 µM. For the same compound, the Ki (Acetylcholinesterase [6]) was 150 µM, the IC50 (Acetylcholinesterase [7]) was 109 µM and the inhibition (Acetylcholinesterase [7]) was “Dose-dependent effect”.

Compound `COc1cc(C2CC(=O)c3c(cc(O)c(C/C=C(\C)CCC=C(C)C)c3O)O2)cc(OC)c1O` (configuration not stated) has an IC50 (Butyrylcholinesterase [2]) of 80 µM, a Ki (Butyrylcholinesterase [5]) of 75.2 µM and an IC50 (Acetylcholinesterase [7]) of 316 µM.

`O=C1C[C@@H](c2ccc(O)c(O)c2)Oc2cc(O)cc(O)c21` [ERIODICTYOL] gave an IC50 (Butyrylcholinesterase [2]) of 1120 µM and an IC50 (Acetylcholinesterase [7]) of 1660 µM.

`O=C1C[C@@H](c2ccc(O)cc2)Oc2cc(O)cc(O)c21` [NARINGENIN] gave an IC50 (Butyrylcholinesterase [2]) of 1490 µM and an IC50 (Acetylcholinesterase [7]) of 2040 µM.

`CC(C)=CCC/C(C)=C/Cc1c(O)cc2c(c1O)C(=O)C[C@@H](c1ccc(O)cc1)O2` [BONANNIONE A] was tested, and the IC50 (Butyrylcholinesterase [2]) was 20.6 µM, the inhibition (Acetylcholinesterase [4]) was “tde” and the Ki (Butyrylcholinesterase [5]) was 22.2 µM. The Ki (Acetylcholinesterase [6]) was 120 µM, the IC50 (Acetylcholinesterase [7]) was 91.5 µM and the inhibition (Acetylcholinesterase [7]) was “Dose-dependent effect”.
